The test system of experiment [1] is HeLa. The experiment can be described thus: Cell cycle arrest in human HeLa cells assessed as reduction in total cdc25c expression at 10 uM measured after 24 hrs by Western blot analysis. Format: functional, cell-based. A digest of the protocol:
(§1)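 HeLa cells treated 24 h at 1 or 10 µM, washed in cold PBS, lysed on ice 30 min, protein quantified by BCA; western blot for cdc25c, p-cdc2 Y15 and cyclin B1, membranes stripped and reprobed for vinculin as loading control.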

Experiment [2] is described as follows: Inhibition of bovine brain tubulin assembly by turbidimetry based spectrophotometric method. Further details: species or system Bos taurus.
Experiment [3] relates to HeLa. In words: Cell cycle arrest in human HeLa cells assessed as accumulation at G2/M phase at 10 uM measured after 24 hrs by propidium iodide staining based flow cytometry relative to control. Format: functional. A digest of the protocol:
(§2)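 HeLa cells exposed 24 h at 0.1, 1 and 10 µM; fixed, labelled with propidium iodide and analysed by flow cytometry for the fraction in each cycle phase; mean ± SEM of three experiments.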

Experiment [4] relates to HeLa. The experiment can be described thus: Cell cycle arrest in human HeLa cells assessed as reduction in accumulation at G1 phase at 0.1 to 10 uM measured after 24 hrs by propidium iodide staining based flow cytometry. Conditions: dose 0.1-10 µM. Format: functional. In short, it runs like this: as §2
Experiment [5] relates to HeLa. The experiment can be described thus: Induction of apoptosis in human HeLa cells assessed as increase in caspase-9 activation at 10 uM measured after 24 hrs by Western blot analysis. Format: functional, cell-based. A digest of the protocol:
(§3)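 After 24 h exposure of HeLa cells to 1 or 10 µM, lysates were blotted for cleaved caspase-9 and PARP; primary antibodies 2 h at room temperature, peroxidase secondary 1 h, ECL detection, vinculin reprobe for equal loading.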

In experiment [6] the test system is HeLa. In words: Induction of apoptosis in human HeLa cells assessed as increase in necrotic cells at 10 uM measured after 48 hrs by Annexin V-FITC/propidium iodide staining based flow cytometry. Format: functional, cell-based. In short, it runs like this: (§4)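 HeLa cells incubated 24 or 48 h at the stated concentrations, double stained with annexin V-FITC and PI, and surface phosphatidylserine measured by flow cytometry to separate live, early apoptotic, late apoptotic and necrotic cells; mean ± SEM of three independent experiments; p vs control.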

The subject of experiment [7] is HeLa. The experiment can be described thus: Cell cycle arrest in human HeLa cells assessed as reduction in accumulation at S phase at 0.1 to 10 uM measured after 24 hrs by propidium iodide staining based flow cytometry. Format: functional. Conditions: dose 0.1-10 µM. A digest of the protocol: as §2
Experiment [8] deals with HeLa. In words: Induction of mitochondrial potential loss in human HeLa cells measured after 24 to 48 hrs by JC1 staining based flow cytometry. Format: functional, cell-based. Conditions: dose 1-10 µM, time 24-48 hrs. A digest of the protocol: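 Mitochondrial membrane potential in HeLa cells after 24 or 48 h at 1 and 10 µM; JC-1 staining, excitation 490 nm, monomer emission at 530 nm versus aggregate at 590 nm […], read by flow cytometry; mean ± SEM, three independent experiments.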

In experiment [9] the test system is HeLa. In words: Cell cycle arrest in human HeLa cells assessed as increase in accumulation at G2/M phase measured after 24 hrs by propidium iodide staining based flow cytometry. Format: functional. As to conditions: dose 0.1-10 µM. A digest of the protocol: as §2
Experiment [10] is described as follows: Antiproliferative activity against human Panel NCI-57 (57 carcinoma cell lines) measured after 48 hrs by SRB assay. Format: functional. A digest of the protocol: (§5)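 Full NCI human tumor cell line panel; selected compounds tested at five doses, 10^-4 to 10^-8 M, with growth inhibition summarised as the mean graph mid-point (MG_MID) across the panel.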
Experiment [11] has as its system HeLa. The experiment can be described thus: Cell cycle arrest in human HeLa cells assessed as increase in cyclin B1 expression at 10 uM measured after 24 hrs by Western blot analysis. Format: functional, cell-based. A digest of the protocol: as §1
Experiment [12] has as its system HeLa. The experiment can be described thus: Induction of apoptosis in human HeLa cells assessed as increase in annexin-V positive cells at 10 uM measured after 24 hrs by Annexin V-FITC/propidium iodide staining based flow cytometry. Format: functional, cell-based. In short, it runs like this: as §4
In experiment [13] the test system is HeLa. The experiment can be described thus: Induction of apoptosis in human HeLa cells at 10 uM measured after 48 hrs by Annexin V-FITC/propidium iodide staining based flow cytometry. Format: functional, cell-based. A digest of the protocol: as §4
Experiment [14] deals with HeLa. The experiment can be described thus: Cell cycle arrest in human HeLa cells assessed as reduction in phosphorylated cdc2 expression at 10 uM measured after 24 hrs by Western blot analysis. Format: functional, cell-based. A digest of the protocol:
as §1

In experiment [15] the test system is HeLa. The experiment can be described thus: Induction of apoptosis in human HeLa cells assessed as increase in PARP cleavage at 10 uM measured after 24 hrs by Western blot analysis. Format: functional, cell-based. A digest of the protocol: as §3
In experiment [16] the target is T1, Tubulin (Homo sapiens) (UniProt P68371+Q9H4B7+P0DPH7+P68366+Q13509+Q71U36+P04350+Q3ZCM7+P07437+P68363+Q9BQE3+Q6PEY2+Q13885+Q9BVA1+Q9BUF5). The experiment can be described thus: Inhibition of [3H]colchicine binding to tubulin (unknown origin) at 50 uM by DEAE-cellulose filter method relative to control. Format: protein-complex assay.
Experiment [17] in a line: Antiproliferative activity against human Panel NCI-55 (55 carcinoma cell lines) measured after 48 hrs by SRB assay. Format: functional. A digest of the protocol: as §5
In experiment [18] the target is T1, Tubulin (Homo sapiens). The experiment can be described thus: Inhibition of [3H]colchicine binding to tubulin (unknown origin) at 5 uM by DEAE-cellulose filter method relative to control. Format: protein-complex assay.
Experiment [19] can be described thus: Antiproliferative activity against human Panel NCI-56 (56 carcinoma cell lines) measured after 48 hrs by SRB assay. Format: functional. A digest of the protocol: as §5

This note sets out measurements from ChEMBL document CHEMBL4732137, “Insight on [1,3]thiazolo[4,5-e]isoindoles as tubulin polymerization inhibitors” (Eur J Med Chem, 2021).

Active and inactive are the calls of the source. The rule behind the calls is not given here.

With `COc1cc(-c2c3c(cn2S(=O)(=O)c2ccccc2)-c2nc(N)sc2CC3)cc(OC)c1OC`, the result in experiment [1], in experiment [4], in [5], in [6], in [7] and in experiment [11] was Active. The result in [12], in experiment [13], in experiment [14] and in experiment [15] was Active. Also, the 50% inhibitory concentration (IC50) in [2] was over 20 µM. For the same molecule, the results for the Activity in experiment [3], in experiment [8] and in [9] were over 70%, “Dose-dependent effect” and “Dose-dependent effect”, respectively. In experiment [10], this molecule yielded a concentration for 50% growth inhibition (GI50) of 0.22 µM.
`COc1ccc(Cn2c(Br)c3c(c2-c2cc(OC)c(OC)c(OC)c2)CCc2sc(N)nc2-3)cc1` yielded a concentration for half-maximal inhibition (IC50) in experiment [2] of over 20 µM. Also, the values for the Activity in [3] and in experiment [8] were over 70% and “Dose-dependent effect”, respectively. Moreover, the outcome in experiment [4], in experiment [5], in experiment [6], in experiment [7], in experiment [11] and in experiment [12] was Active. The result in experiment [13] and in [15] was Active. The inhibition in experiment [16] was 22%. The molecule also had a GI50 in experiment [10] of 0.21 µM.
Take `COc1ccc(Cn2c(Br)c3c(c2-c2cc(OC)c(OC)c(OC)c2)CCc2sc(NC(C)=O)nc2-3)cc1`: the 50% inhibitory concentration (IC50) in experiment [2] was determined as 12 µM. This molecule registered an inhibition in experiment [16] of 41%. This molecule yielded a 50% growth inhibitory concentration (GI50) in [17] of 0.61 µM.
Regarding `COc1ccc(Cn2c(Br)c3c(c2Br)-c2nc(N)sc2CC3)cc1`, in experiment [2], the IC50 was found to be 7.8 µM. Besides, the inhibition in experiment [16] was 60%; in experiment [18] it was 11%. For the same molecule, the GI50 in [19] is 0.41 µM.
`O=C(Nc1nc2c(s1)CCc1c-2c(Br)n(Cc2ccccc2)c1Br)c1ccccc1` had an IC50 in experiment [2] of over 20 µM. Further, in [19], halving of growth (GI50) required 1.2 µM.
Turning to `Nc1nc2c(s1)CCc1c-2c(Br)n(Cc2ccccc2)c1Br`, in [2], the IC50 was over 20 µM. Besides, in experiment [19], the concentration for 50% growth inhibition (GI50) is 0.53 µM.
